Screening data (PubChem)
Compounds with a hit are over-represented: about 3.7% of the library has one in this group of screens.
Kir21 block: blocks the mouse Kir2.1 inward-rectifier potassium channel | P35561 | HEK293-Kir2.1, FluxOR thallium flux fluorescence; active compounds read low | B-score at 10 µM | actives 0.85% (n = 310,000);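 active means fluorescence ratio B-score at or below minus 3 SD of library scores, with starting-brightness B-score within 2 SD, cut at about -4.2 in these data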;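 further: channel flux triggered by added potassium and thallium sulfate stimulus; B-score of peak minus minimum fluorescence over baseline after thallium stimulus; more negative B-score means stronger Kir2.1 block with less thallium influx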
Target sequence (P35561 whole entry, looked up): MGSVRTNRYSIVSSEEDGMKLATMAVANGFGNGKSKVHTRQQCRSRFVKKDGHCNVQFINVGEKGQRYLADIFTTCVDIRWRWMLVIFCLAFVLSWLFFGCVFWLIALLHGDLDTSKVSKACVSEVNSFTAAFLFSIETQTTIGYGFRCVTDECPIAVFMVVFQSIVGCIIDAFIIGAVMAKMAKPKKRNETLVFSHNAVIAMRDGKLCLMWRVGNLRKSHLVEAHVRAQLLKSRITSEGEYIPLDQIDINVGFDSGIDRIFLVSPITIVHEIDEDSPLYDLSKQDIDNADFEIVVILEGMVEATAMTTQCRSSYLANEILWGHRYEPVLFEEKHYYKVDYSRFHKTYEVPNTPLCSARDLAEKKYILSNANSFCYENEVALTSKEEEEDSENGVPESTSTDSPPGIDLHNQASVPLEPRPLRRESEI
KCNQ1 act: potentiates or activates the human KCNQ1 potassium channel | B-score at 10 µM | actives 0.35% (n = 310,000) | P51787 | CHO-K1 KCNQ1, thallium flux FluxOR fluorescence; active compounds read high;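 active means fluorescence ratio B-score, a plate-corrected score, at least three library SD, with initial intensity B-score within 5 SD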
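Assay system: CHO-K1 cells stably expressing KCNQ1; Medium: assay buffer with matched DMSO; Also added: K+/Tl+ depolarizing stimulus; Dosing: single dose; Timing: dye 90 min, compound 20 min, room temperature; Measured by: kinetic FluxOR thallium fluorescence, 10-s 1-Hz baseline, 110-s post-stimulus read; Read-out: peak-minus-minimum fluorescence over initial fluorescence, negative-control normalized, B-scored.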
hERG protect: hERG (human) protection from proarrhythmic block; AID 1511; CHO-hERG, FluxOR thallium flux, dofetilide IC70 present; activation (rescue from dofetilide block), less the hit threshold, % at 10 µM; actives 0.51% (n = 310,000); Q12809;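 active means activation above the mean of controls blocked by dofetilide plus 5 SD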;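 further: thallium influx through hERG after potassium depolarization seen as dye fluorescence rise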
KCNQ1 inh: inhibitors of human KCNQ1 potassium channel. actives 1.3% (n = 310,000). B-score at 10 µM. CHO-K1 KCNQ1, FluxOR thallium flux fluorescence; active compounds read high. P51787;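 active means compounds whose thallium flux B-score, printed positive for inhibition, exceeds three library SD while starting fluorescence stays within three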;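 further: channel opened by potassium depolarization with thallium stimulus after 20 min compound exposure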
KCNK3 inh: human KCNK3 channel inhibition, primary screen; O14649; CHO-KCNK3 thallium flux, FluxOR fluorescence; active compounds read low; B-score at 10 µM; actives 0.84% (n = 340,000);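 active means B-score under library mean minus 4 SD, starting fluorescence ratio at most library mean plus 5 SD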;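 further: more negative B-score means stronger inhibition of thallium flux through KCNK3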
KCNK9 block: inhibitors of human KCNK9 two-pore domain potassium channel; HEK293 KCNK9, FluxOR thallium flux fluorescence; active compounds read low; B-score at 10 µM; actives 1.2% (n = 310,000);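 active means ratio B-score over 3 SD below the library mean, with starting fluorescence within 5 SD of its mean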;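 further: negative B-score means less thallium flux so channel inhibition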
* hit, by the source's call; i = inactive; . = no result given.

SMILES | Kir21 block | KCNQ1 act | hERG protect | KCNQ1 inh | KCNK3 inh | KCNK9 block
Cc1ccc2c(c1)C1CN(C)CCC1N2C(=S)NC(=O)c1ccc(Br)cc1 (centres undefined) | 0.01 | 22* | -2 | i | i | i
CN1CCC(NCCC(c2ccc(F)cc2)c2ccc(Cl)cc2)CC1 (centres undefined) | -6.7* | i | -9 | i | i | i
COc1cccc(-c2nn3c(-c4ccccn4)nnc3s2)c1 | 0.1 | i | -18 | i | i | i
CCOc1ccc(-n2c(-c3ccccc3)c[n+]3c2CCCCC3)cc1 | -0.63 | i | -17 | 8* | i | i
Cc1cccnc1NCc1ccc(O)c2ncccc12 | 1.6 | i | 6.8* | i | i | i
CN(C)CCCSc1nc(-c2ccccc2)nc2c1CCC2 | -9.7* | i | -4 | i | i | i
COc1ccc(CN(C)CC2CCCN(CCc3ccc(Cl)cc3)C2)cc1OC (centres undefined) | -6.2 | i | -5 | i | i | i
CCOc1cccc(CN(C)CC2CCCN(CCc3ccc(Cl)cc3)C2)c1O (centres undefined) | -7.3* | i | -5 | i | i | i
COc1cc(NC(=O)C(=O)NNC(=O)C2CCCCC2)c(OC)cc1Cl | 0.25 | i | 2 | i | i | i
CCOC(=O)C(C#N)C(Cc1ccccc1)c1ccco1 (centres undefined) | -4.7* | i | -4 | i | i | i
CC(=O)Nc1ccc(N=Cc2nc(-c3ccc(C)cc3)oc2O)cc1 | -0.19 | i | -10 | i | i | -6.8*
S=C(NCc1ccccc1)NCc1cccc(Cl)c1 | -3.1 | i | -15 | i | i | i
O=C(/C=C/c1ccc(N2CCC(c3ccccc3)=N2)cc1)c1ccccc1 | -10 | i | -16 | i | . | i
Cc1ccc(C)c(NC(=O)C2CCCC2)c1 | -0.42 | i | -5 | i | i | i
CCCc1cc(=O)[nH]c(SCC(=O)NCc2ccc3c(c2)OCO3)n1 | -0.2 | i | -5 | i | i | i
Cc1sc2ncnc(NCC3COc4ccccc4O3)c2c1C (centres undefined) | -0.79 | i | -21 | i | i | i
C=CCNCCOCCOc1ccc(Cl)cc1C(C)(C)C | -11* | i | -10 | i | i | i
CC(C)OC(=O)NC(c1ccccc1)C(Cl)(Cl)Cl (centres undefined) | -0.92 | i | -18 | i | i | i
N#CC(CC(=O)c1ccc(F)cc1)c1ccc2c(c1)OCO2 (centres undefined) | 0.02 | i | -3 | i | i | i
CCOC(=O)c1ccc(N2CCN(c3cc(C)ccc3C)CC2)c(N)c1 | 0.27 | i | -7 | i | i | -6.8*
Cc1ccc(C)c2sc(NC(=O)c3nc4ccccc4s3)nc12 | 0.39 | 25* | 8.9* | i | i | i
Cc1ccccc1Nc1nnc(SCC(=O)c2c(N)n(C3CC3)c(=O)[nH]c2=O)s1 | . | . | . | . | i | .
CCCCn1c(NC(=O)c2ccc(F)cc2)c(C#N)c2nc3ccccc3nc21 | -1.5 | i | -14 | 6* | . | i
CCCN1CCC(NCc2cn(C)nc2-c2ccc(Oc3ccccc3)cc2)CC1 | -2.6 | i | -16 | i | i | i
Cc1cc(C)c(NC(=O)CN(C)C(=O)CCC(=O)c2ccc(C)s2)c(C)c1 | . | . | . | . | i | .
SMILES | Kir21 block | KCNQ1 act | hERG protect | KCNQ1 inh | KCNK3 inh | KCNK9 block
C/C(Cl)=C\Cn1c(O)c(N=NC(N)=S)c2cc(Br)ccc21 | 2.4 | 19* | 26* | i | i | i
COc1cccc(CN(C)C(=O)Cc2c[nH]c3ccccc23)c1OC | -0.65 | i | -7 | i | i | i
O=C(N/N=C/c1sc(N2CCOCC2)nc1-c1ccccc1)c1ccccc1O | 1.1 | i | -13 | 9* | i | i
Cc1cc(C)cc(NC(=O)N2CCN(C/C=C/c3ccccc3)CC2)c1 | -3.9 | i | -5 | i | i | i
COc1ccc(N2C(C(C)=O)=NN(c3ccccc3)C2c2cccs2)cc1 (centres undefined) | 0.36 | i | -9 | 7* | i | i
Cc1cc(OCC(=O)Nc2ccccc2N2CCCCC2)ccc1C(C)C | -1.2 | i | -10 | i | i | i
OC1(c2ccc(Cl)cc2)CN(c2ccccc2)C2=[N+]1CCS2 (centres undefined) | -0.97 | i | -14 | 6* | i | i
CCOC(=O)c1ccc(NC(=O)CN2C(=O)CSC(C)C2=O)cc1 (centres undefined) | 0.07 | i | -8 | i | i | i
CCOC(=O)c1cc2c(=O)n3ccccc3nc2n(CCCOC)c1=NC(=O)c1ccncc1 | -1.6 | 15* | -25 | i | i | i
Cc1cc(/C=N/n2c(COc3ccccc3C)nc3ccccc3c2=O)c(O)c([N+](=O)[O-])c1 | 1.7 | i | -17 | 14* | i | i
Cc1ccc(CN(C)C(=O)C2CCC(=O)N(CC3CCCCC3)C2)o1 (centres undefined) | 0.69 | i | -5 | i | i | i
Cc1csc(SC(C)C(=O)NCC2CCCO2)n1 (centres undefined) | 0.02 | i | -9 | i | i | i
COCCn1c(CNc2ccc(F)cc2)nnc1SCC(=O)Nc1ccc(OC)cc1OC | 2.1 | i | -8 | i | i | i
O=C(/C=C/c1ccccc1Br)c1ccc2c(c1)OCO2 | 0 | i | -11 | i | i | i
O=C(Nc1ccc(Cl)cc1)N(C1=NCCC1)c1ccc(OC(F)F)cc1 | 0.24 | i | -16 | 6* | i | i
COc1ccc(/C=N\N2CCN(Cc3ccccc3Cl)CC2)cc1 | -0.22 | i | -9 | i | i | i
Fc1ccccc1C1CC(c2ccco2)=Nc2ccccc2S1 (centres undefined) | -0.49 | i | -12 | i | i | -6.9*
COC(=O)c1c(NC(=O)C(=O)NCCCN2CCOCC2)sc2c1CCCC2 | -5* | i | -12 | i | i | i
COc1ccccc1-c1ccc(SCc2ccc(F)cc2)nn1 | -0.38 | i | -12 | i | i | i
CC(C)c1ccc(NC(=S)Nc2ccc(OC(F)(F)F)cc2)cc1 | -0.76 | i | -9 | 10* | i | i
Cn1c(-c2ccc3c(c2)OCO3)cnc1NCc1ccccc1Cl | -4.3* | i | -14 | i | i | i
Cc1cc(OCC(=O)NCC(c2cccs2)N2CCOCC2)ccc1C(C)C (centres undefined) | -1.9 | i | -15 | i | i | i
CN(C)CCCNC(=S)NCC(c1ccc(Cl)cc1Cl)c1c[nH]c2ccccc12 (centres undefined) | -6.5* | i | -14 | i | i | i
COc1cccc(OC)c1C(=O)NC(=S)N1CCN(c2ccc(C(F)(F)F)cc2[N+](=O)[O-])CC1 | 0.31 | i | 11* | i | i | i
COc1ccc(C)cc1NC(=O)C1CCCN(S(=O)(=O)c2ccc3c(c2)CCCN3C(C)=O)C1 (centres undefined) | -0.43 | i | -10 | i | i | i
